Three compounds from ChEMBL document CHEMBL1156678, “A new class of analgesic agents toward prostacyclin receptor inhibition: synthesis, biological studies and QSAR analysis of 1-hydroxyl-2-substituted phenyl-4,4,5,5-tetramethylimidazolines” (Eur J Med Chem, 2008) can be followed below.

Data set [1] relates to Mus musculus. Briefly: Analgesic activity in ICR mouse assessed as pain threshold variation at 0.013 mmol/kg, ip after 150 mins by tail flick test relative to control. It counts as functional. In short, it runs like this: (§1)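 Male ICR mice (25 ± 2 g), kept on a 12/12 h light/dark cycle at 21 ± 2 °C for one day before use. Each received a single i.p. injection in 0.2 ml saline + 0.01 ml DMSO + 0.02 ml Tween-80. Vehicle-only mice served as controls. Basal tail-flick threshold was measured four times (BPT). Thresholds were then read every 30 min for 150 min. PTV = (post-dose threshold − BPT)/BPT. n = 10, x ± SD.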
(In general: In hot-plate and tail-flick tests a longer latency is read as antinociception.)

The subject of data set [2] is Mus musculus. Briefly: Analgesic activity in ICR mouse assessed as pain threshold variation at 0.0013 mmol/kg, ip after 30 mins by tail flick test relative to control. It counts as functional. In short, it runs like this:
as §1

Data set [3] deals with Mus musculus. Briefly: Analgesic activity in ICR mouse assessed as pain threshold variation at 0.0013 mmol/kg, ip after 60 mins by tail flick test relative to control. It counts as functional. In short, it runs like this: as §1
Data set [4] deals with Mus musculus. Briefly: Analgesic activity in ICR mouse assessed as pain threshold variation at 0.0013 mmol/kg, ip after 90 mins by tail flick test relative to control. In kind it is functional. The procedure, abridged:
as §1

In data set [5] the test system is Mus musculus. The experiment in a line: Analgesic activity in ICR mouse assessed as pain threshold variation at 0.0013 mmol/kg, ip after 120 mins by tail flick test relative to control. It counts as functional. The procedure, abridged:
as §1

Data set [6] has as its system Mus musculus. Briefly: Analgesic activity in ICR mouse assessed as pain threshold variation at 0.0013 mmol/kg, ip after 150 mins by tail flick test relative to control. In kind it is functional. The procedure, abridged:
as §1

For data set [7], the system named is Mus musculus. Briefly: Thrombotic toxicity in ICR mouse assessed as tail bleeding time at 1.3 mmol/kg, ip after 60 mins. Particulars: in vivo, 1 h. It counts as organism-based. In short, it runs like this: (§2)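 Male ICR mice (25 ± 2 g) were kept one day on a 12/12 h light/dark cycle at 21 ± 2 °C. Each received a single i.p. dose of 1.30 mmol/kg in saline/DMSO/Tween-80 (0.2/0.01/0.02 ml), or the solvent only. The restrained mouse had 1 mm cut from the tail before dosing and at 5, 15, 30 and 60 min. Bleeding time (s) is reported as mean ± SD.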

Data set [8] in a line: Cardiovascular toxicity in rat aorta assessed as inhibition of noradrenaline-induced vasoconstriction at 5 mM relative to control. Particulars: isolated rat aorta. In kind it is tissue-based. The procedure, abridged:
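Rat aortic strips were contracted with noradrenaline, washed, stabilized for 30 min, and contracted again. At peak contraction, compound was added (final 5 × 10^-3 M) or vehicle alone. The relaxant response was recorded as percentage inhibition of the contraction.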

Data set [9] relates to Mus musculus. Briefly: Analgesic activity in ICR mouse assessed as pain threshold variation at 0.013 mmol/kg, ip after 30 mins by tail flick test relative to control. It counts as functional. In short, it runs like this: as §1
Data set [10] deals with Mus musculus. The experiment in a line: Analgesic activity in ICR mouse assessed as pain threshold variation at 0.013 mmol/kg, ip after 60 mins by tail flick test relative to control. In kind it is functional. The procedure, abridged: as §1
In data set [11] the test system is Mus musculus. Briefly: Analgesic activity in ICR mouse assessed as pain threshold variation at 0.013 mmol/kg, ip after 90 mins by tail flick test relative to control. It counts as functional. In short, it runs like this: as §1
The subject of data set [12] is Mus musculus. Briefly: Analgesic activity in ICR mouse assessed as pain threshold variation at 0.013 mmol/kg, ip after 120 mins by tail flick test relative to control. It counts as functional. In short, it runs like this: as §1
Data set [13] concerns Mus musculus. The experiment in a line: Analgesic activity in ICR mouse assessed as pain threshold variation at 0.13 mmol/kg, ip after 30 mins by tail flick test relative to control. In kind it is functional. In short, it runs like this: as §1
The subject of data set [14] is Mus musculus. The experiment in a line: Analgesic activity in ICR mouse assessed as pain threshold variation at 0.13 mmol/kg, ip after 60 mins by tail flick test relative to control. It counts as functional. The procedure, abridged:
as §1

In data set [15] the test system is Mus musculus. Briefly: Analgesic activity in ICR mouse assessed as pain threshold variation at 0.13 mmol/kg, ip after 90 mins by tail flick test relative to control. It counts as functional. The procedure, abridged: as §1
The subject of data set [16] is Mus musculus. The experiment in a line: Analgesic activity in ICR mouse assessed as pain threshold variation at 0.13 mmol/kg, ip after 120 mins by tail flick test. It counts as functional. In short, it runs like this: as §1
Data set [17] has as its system Mus musculus. Briefly: Analgesic activity in ICR mouse assessed as pain threshold variation at 0.13 mmol/kg, ip after 150 mins by tail flick test. In kind it is functional. In short, it runs like this:
as §1

Data set [18] deals with Mus musculus. The experiment in a line: Thrombotic toxicity in ICR mouse assessed as tail bleeding time at 1.3 mmol/kg, ip after 5 mins. It counts as organism-based. Particulars: in vivo. The procedure, abridged:
as §2

Data set [19] relates to Mus musculus. Briefly: Thrombotic toxicity in ICR mouse assessed as tail bleeding time at 1.3 mmol/kg, ip after 15 mins. To be noted: in vivo, 0.25 h. It counts as organism-based. In short, it runs like this: as §2
The test system of data set [20] is Mus musculus. Briefly: Thrombotic toxicity in ICR mouse assessed as tail bleeding time at 1.3 mmol/kg, ip after 30 mins. In kind it is organism-based. Particulars: in vivo, 0.5 h. In short, it runs like this:
as §2

The term inhibition denotes how much of the control response was suppressed. As for `CC1(C)N=C(c2ccc(Br)cc2)N(O)C1(C)C`, the Activity with Mus musculus [1] was 47.7%; with Mus musculus [2] it was 11.32%; in the data set with Mus musculus [3], 43.9%; in the data set on Mus musculus [4], 34.49%; in the data set on Mus musculus [5], 31.87%; in the data set with Mus musculus [6], 26.57%. Besides, the Activity came out at 120 s in the data set on Mus musculus [7]; 19.33% with Mus musculus [9]; 68.89% in the data set with Mus musculus [10]; 53.75% with Mus musculus [11]; 52.98% in the data set on Mus musculus [12]; 29.02% with Mus musculus [13]. In addition, the Activity with Mus musculus [14] worked out at 89.78%; in the data set with Mus musculus [15], 75.18%; in the data set on Mus musculus [16], 75.77%; in the data set on Mus musculus [17], 70.19%; with Mus musculus [18] it was 118 s; in the data set with Mus musculus [19], 119 s. The Activity in the data set with Mus musculus [20] was 118 s. Besides, the inhibition at 5000 µM in [8] stood at 18.4%.

Turning to `CC1(C)N=C(c2ccc(Cl)cc2)N(O)C1(C)C`, the Activity is 62.76% in the data set on Mus musculus [1]; 24.97% in the data set on Mus musculus [2]; 30.02% with Mus musculus [3]; 32.13% in the data set on Mus musculus [4]; 31.55% with Mus musculus [5]; 42.74% in the data set on Mus musculus [6]. The Activity in the data set with Mus musculus [7] was 119 s; in the data set with Mus musculus [9], 39.87%; in the data set on Mus musculus [10] it was 47.25%; in the data set with Mus musculus [11], 50.88%; in the data set on Mus musculus [12], 50%; with Mus musculus [13], 63.85%. Also, the Activity was found to be 70.21% with Mus musculus [14]; 75.61% with Mus musculus [15]; 74.74% with Mus musculus [16]; 88.42% in the data set with Mus musculus [17]; 117 s with Mus musculus [18]; 119 s in the data set on Mus musculus [19]. Moreover, the Activity in the data set with Mus musculus [20] turned out to be 117 s. Further, the inhibition at 5000 µM in [8] is 23.8%.

Take `CC1(C)N=C(c2ccccc2F)N(O)C1(C)C`: the Activity with Mus musculus [1] turned out to be 69.89%; in the data set with Mus musculus [2], 27.64%; in the data set with Mus musculus [3] it was 36.02%; in the data set on Mus musculus [4], 36.96%; in the data set with Mus musculus [5], 37.8%; in the data set on Mus musculus [6], 47.03%. The Activity in the data set on Mus musculus [7] came out at 119 s; with Mus musculus [9] it was 45.44%; with Mus musculus [10] it was 53.11%; with Mus musculus [11] it was 54%; in the data set with Mus musculus [12], 56.97%; in the data set on Mus musculus [13] it was 66.15%. The Activity in the data set with Mus musculus [14] worked out at 72.72%; in the data set with Mus musculus [15], 73.25%; in the data set on Mus musculus [16], 75.97%; in the data set on Mus musculus [17], 90.94%; with Mus musculus [18] it was 117 s; in the data set with Mus musculus [19], 117 s. The Activity in the data set on Mus musculus [20] was determined as 119 s. Moreover, the inhibition at 5000 µM in data set [8] was 22.7%.
